# Laboratory results: ChEMBL document CHEMBL1133552, “Synthesis and evaluation of pharmacological and pharmacokinetic properties of 11H-[1,2,4]triazolo[4,5-c][2,3]benzodiazepin-3(2H)-ones” (J Med Chem, 2000)
# How the values were obtained:
# [1] = Relative Lipophilicity measured by reversed-phase high performance thin-layer chromatography (RP-HPTLC); format: physicochemical
# Method in brief: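 Reversed-phase TLC; plates dried 105 °C, 1 h; mobile phase acetone/water 2:1 (v/v); 1 µL of 3 mg/mL CHCl3 solution spotted; five runs with varied placement; mean Rf converted via Rm = log[(1/Rf) - 1].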
# [2] = Evaluated for anticonvulsant property in DBA/2 mice against Locomotion assessed by Rotarod test (ip administration); format: functional, Mus musculus
# Method in brief: (§1)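 Rotarod (3-cm diameter, 8 rpm): trained mice in groups of 10 tested 30 min after ip dosing; failure to stay on for 2 min = impairment. TD50 by Litchfield-Wilcoxon, at least 32 animals per value.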
# [3] = Therapeutic index is the ratio between TD50 and ED50 (from the clonic phase of the audiogenic seizures); ND means not detectable
# Method in brief: (§2)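 Therapeutic index = TD50 (rotarod, ip) divided by ED50 for clonic phase of audiogenic seizures in DBA/2 mice; both by Litchfield-Wilcoxon, at least 32 animals each.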
# [4] = Evaluated for anticonvulsant property in DBA/2 mice against Locomotion assessed by Rotarod test (ip administration); value ranges from 34-77.8; format: functional, Mus musculus; method in brief: as §1
# [5] = Evaluated for anticonvulsant property in DBA/2 mice against Audiogenic seizures during clonic phase (ip administration); value ranges from 26.0-44.2; format: functional; conditions: Mus musculus
# Method in brief: (§3)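 DBA/2 mice, genetically sound-susceptible (8-12 g, 22-25 days old, either sex), groups of 10; drug ip in 50% DMSO/50% saline (0.1 mL/10 g), auditory stimulation 30 min later; latency and incidence of clonic and tonic phases scored; ED50 via Litchfield-Wilcoxon, at least 32 animals per value.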
# [6] = Evaluated for anticonvulsant property in DBA/2 mice against Locomotion assessed by Rotarod test (ip administration); value ranges from 87.3-231; format: functional, Mus musculus; method in brief: as §1
# Mus musculus = assay: Anticonvulsant activity was determined when tested at 15 min from intraperitoneal administration; format: functional; conditions: ip, 0.25 h
# [7] = Evaluated for anticonvulsant property in DBA/2 mice against Audiogenic seizures during tonic phase (ip administration); ranges from [32.5-57.4]; format: functional; conditions: Mus musculus; method in brief: as §3
# [8] = Evaluated for anticonvulsant property in DBA/2 mice against Audiogenic seizures during clonic phase (ip administration); ranges from [39.2-81.1]; format: functional; conditions: Mus musculus; method in brief: as §3
# [9] = Evaluated for anticonvulsant property in DBA/2 mice against Audiogenic seizures during tonic phase (ip administration); value ranges from 41.5-78.8; format: functional; conditions: Mus musculus; method in brief: as §3
# [10] = Evaluated for anticonvulsant property in DBA/2 mice against Audiogenic seizures during clonic phase (ip administration); value ranges from 46.0-132; format: functional; conditions: Mus musculus; method in brief: as §3
# [11] = Evaluated for anticonvulsant property in DBA/2 mice against Audiogenic seizures during clonic phase (ip administration); value ranges from 10.5-38.2; format: functional; conditions: Mus musculus; method in brief: as §3
# [12] = Evaluated for anticonvulsant property in DBA/2 mice against Locomotion assessed by Rotarod test (ip administration); value ranges from 59.4-99.3; format: functional, Mus musculus; method in brief: as §1
# [13] = Therapeutic index is the ratio between TD50 and ED50 (from the clonic phase of the audiogenic seizures); conditions: read-out: TI; method in brief: as §2
# [14] = Evaluated for anticonvulsant property in Swiss mice against MES induced seizures; value ranges from 26.8-45.8; format: functional; conditions: Mus musculus
# [15] = Evaluated for anticonvulsant property in Swiss mice against PTZ induced seizures; value ranges from 43.8-79.1; format: functional; conditions: Mus musculus
# Method in brief: (§4)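 Male Swiss mice given drug ip (50% DMSO/50% saline) 45 min before sc PTZ at CD97 (85 mg/kg); watched 30 min; protection = no clonic spasm lasting at least 5 s; ED50 by Litchfield-Wilcoxon.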
# [16] = Evaluated for anticonvulsant property in DBA/2 mice against Audiogenic seizures during tonic phase (ip administration); value ranges from 8.04-21.3; format: functional; conditions: Mus musculus; method in brief: as §3
# [17] = Evaluated for anticonvulsant property in DBA/2 mice against Audiogenic seizures during clonic phase (ip administration); value ranges from 60.3-91.0; format: functional; conditions: Mus musculus; method in brief: as §3
# [18] = Evaluated for anticonvulsant property in Swiss mice against MES induced seizures; value ranges from 62.4 - 92.1; format: functional; conditions: Mus musculus
# [19] = Evaluated for anticonvulsant property in Swiss mice against PTZ induced seizures; value ranges from 72.2 - 114; format: functional; conditions: Mus musculus; method in brief: as §4
# [20] = Evaluated for anticonvulsant property in DBA/2 mice against Audiogenic seizures during tonic phase (ip administration); value ranges from 41.3-82.3; format: functional; conditions: Mus musculus; method in brief: as §3
# [21] = Evaluated for anticonvulsant property in Swiss mice against PTZ induced seizures; value ranges from 41.5-78.8; format: functional; conditions: Mus musculus; method in brief: as §4
# [22] = Evaluated for anticonvulsant property in DBA/2 mice against Locomotion assessed by Rotarod test (ip administration); value ranges from 46.2-99.8; format: functional, Mus musculus; method in brief: as §1
# [23] = Evaluated for anticonvulsant property in Swiss mice against MES induced seizures; ranges from [18.6-51.0]; format: functional; conditions: Mus musculus
# [24] = Evaluated for anticonvulsant property in DBA/2 mice against audiogenic Seizures after pretreatment with Aniracetam during clonic phase, *p<0.01; value ranges from 20.5-71.9; format: functional; conditions: Mus musculus
# [25] = Evaluated for anticonvulsant property in DBA/2 mice against Audiogenic seizures during tonic phase (ip administration); value ranges from 8.67-11.93; format: functional; conditions: Mus musculus; method in brief: as §3
# [26] = Evaluated for anticonvulsant property in DBA/2 mice against AMPA induced seizures during tonic phase; value ranges from 11.4-28.7; format: functional; conditions: Mus musculus
# [27] = Evaluated for anticonvulsant property in DBA/2 mice against AMPA induced seizures during clonic phase; value ranges from 13.8-37.2; format: functional; conditions: Mus musculus
# [28] = Evaluated for anticonvulsant property in DBA/2 mice against audiogenic Seizures after pretreatment with Aniracetam during tonic phase, *p<0.01; value ranges from 12.7-45.5; format: functional; conditions: Mus musculus
# [29] = Evaluated for anticonvulsant property in DBA/2 mice against Audiogenic seizures during clonic phase (ip administration); value ranges from 11.8-22.0; format: functional; conditions: Mus musculus; method in brief: as §3
# [30] = Evaluated for anticonvulsant property in DBA/2 mice against Locomotion assessed by Rotarod test (ip administration); value ranges from 73.8-206; format: functional, Mus musculus; method in brief: as §1
# [31] = Evaluated for anticonvulsant property in DBA/2 mice against Audiogenic seizures during tonic phase (ip administration); value ranges from 15.4-49.4; conditions: Mus musculus
# [32] = Evaluated for anticonvulsant property in DBA/2 mice against Audiogenic seizures during clonic phase (ip administration); value ranges from 32.5-61.2; conditions: Mus musculus
# [33] = Evaluated for anticonvulsant property in Swiss mice against PTZ induced seizures; value ranges from 51.8-113; format: functional; conditions: Mus musculus; method in brief: as §4
# [34] = Evaluated for anticonvulsant property in Swiss mice against MES induced seizures; ranges from [45.6-80.3]; format: functional; conditions: Mus musculus
# [35] = Evaluated for anticonvulsant property in DBA/2 mice against audiogenic Seizures after pretreatment with Aniracetam during clonic phase; value ranges from 28.3-91.5; format: functional; conditions: Mus musculus
# [36] = Evaluated for anticonvulsant property in Swiss mice against PTZ induced seizures; value ranges from 45.6-80.3; format: functional; conditions: Mus musculus; method in brief: as §4
# [37] = Evaluated for anticonvulsant property in DBA/2 mice against audiogenic Seizures after pretreatment with Aniracetam during tonic phase, *p<0.01; value ranges from 23.5-62.7; format: functional; conditions: Mus musculus
# [38] = Evaluated for anticonvulsant property in Swiss mice against MES induced seizures; value ranges from 33.5-56.0; format: functional; conditions: Mus musculus
# [39] = Evaluated for anticonvulsant property in DBA/2 mice against Audiogenic seizures during tonic phase (ip administration); value ranges from 14.3-31.9; format: functional; conditions: Mus musculus; method in brief: as §3
# [40] = Evaluated for anticonvulsant property in DBA/2 mice against Audiogenic seizures during clonic phase (ip administration); value ranges from 16.3-[…]; format: functional; conditions: Mus musculus; method in brief: as §3
# [41] = Evaluated for anticonvulsant property in DBA/2 mice against AMPA induced seizures during clonic phase; value ranges from 27.5-64.3; format: functional; conditions: Mus musculus
# [42] = Evaluated for anticonvulsant property in DBA/2 mice against Locomotion assessed by Rotarod test (ip administration); value ranges from 65.1-126; format: functional, Mus musculus; method in brief: as §1
# [43] = Evaluated for anticonvulsant property in DBA/2 mice against AMPA induced seizures during tonic phase; value ranges from 20.6-50.3; format: functional; conditions: Mus musculus
smiles,measurement,setting,value
COc1cc2c(cc1OC)C(c1ccc([N+](=O)[O-])cc1)=NNC(=O)C2,Rm,[1],-0.145
same,TD50,[2],>150 µM/kg
same,TI,[3],Not detectable
COc1cc2c(cc1OC)C(c1cccc([N+](=O)[O-])c1)=NNC(=O)C2,Rm,[1],-0.181
same,TD50,[2],>150 µM/kg
same,TI,[3],Not detectable
COc1cc2c(cc1OC)C(c1cccc(N)c1)=NNC(=O)C2,Rm,[1],-0.619
same,TD50,[4],51.5 µM/kg
COc1cc2c(cc1OC)C(c1ccccc1)=NNC(=O)C2,ED50,[5],33.9 µmol/kg
same,Rm,[1],-0.28
same,TD50,[6],142 µM/kg
COc1cc2c(cc1OC)C(c1ccc(N)cc1)=NNC(=O)C2,ED50,Mus musculus,> 50 µmol/kg
same,Rm,[1],-0.647
same,TD50,[2],56.8 µM/kg
COc1cc2c(cc1OC)C(c1cccc([N+](=O)[O-])c1)=Nn1c(O)nnc1C2,Rm,[1],-0.402
same,ED50,[7],43.2 µmol/kg
same,TD50,[2],>150 µM/kg
same,ED50,[8],56.4 µmol/kg
COc1cc2c(cc1OC)C(c1ccc(F)cc1)=NNC(=O)C2,Rm,[1],-0.28
same,ED50,[9],57.2 µmol/kg
same,TD50,[2],>150 µM/kg
same,ED50,[10],78 µmol/kg
COc1cc2c(cc1OC)C(c1cccc(N)c1)=Nn1c(O)nnc1C2,Rm,[1],-0.74
same,ED50,[11],20.1 µmol/kg
same,TD50,[12],76.8 µM/kg
same,selectivity ratio,[13],3.8
same,ED50,[14],35.1 µmol/kg
same,ED50,[15],58.9 µmol/kg
same,ED50,[16],13.1 µmol/kg
COc1cc2c(cc1OC)C(c1ccc([N+](=O)[O-])cc1)=Nn1c(O)nnc1C2,ED50,[17],74.1 µmol/kg
same,ED50,[18],75.8 µmol/kg
same,Rm,[1],-0.368
same,TD50,[2],>150 µM/kg
same,ED50,[19],90.7 µmol/kg
same,ED50,[20],58.3 µmol/kg
COc1cc2c(cc1OC)C(c1ccc(N)cc1)=Nn1c(O)nnc1C2,ED50,Mus musculus,27.8 µmol/kg
same,ED50,[21],57.2 µmol/kg
same,TD50,[22],65.8 µM/kg
same,ED50,[23],30.8 µmol/kg
same,Rm,[1],-0.837
same,ED50,[24],38.4 µmol/kg
same,selectivity ratio,[13],4
same,ED50,[25],10.2 µmol/kg
same,ED50,[26],18.1 µmol/kg
same,ED50,[27],22.1 µmol/kg
same,ED50,[28],24.1 µmol/kg
same,ED50,[29],16.1 µmol/kg
COc1cc2c(cc1OC)C(c1ccccc1)=Nn1c(O)nnc1C2,TD50,[30],123 µM/kg
same,Rm,[1],-0.508
same,ED50,[31],27.5 µmol/kg
same,ED50,[32],44.6 µmol/kg
same,selectivity ratio,[13],2.8
same,ED50,[33],76.5 µmol/kg
same,ED50,[34],60.5 µmol/kg
COc1cc2c(cc1OC)C(c1ccc(F)cc1)=Nn1c(O)nnc1C2,Rm,[1],-0.402
same,ED50,[35],50.9 µmol/kg
same,ED50,[36],60.5 µmol/kg
same,ED50,[37],38.4 µmol/kg
same,ED50,[38],43.4 µmol/kg
same,selectivity ratio,[13],2.8
same,ED50,[39],21.8 µmol/kg
same,ED50,[40],32.1 µmol/kg
same,ED50,[41],42.1 µmol/kg
same,TD50,[42],90.6 µM/kg
same,ED50,[43],32.2 µmol/kg
CC1=NN=C(c2ccc(N)cc2)c2cc3c(cc2C1)OCO3 [GYKI-52466],Rm,[1],-0.368
